# Hits are enriched below; roughly 2.2% of the tested compounds scored in any of these assays.
# DAGLB inh: blocks human DAGLB lipase activity. Q8NCG7. HEK293T DAGLB membrane lysate, EnzChek fluorogenic substrate. inhibition, % at 5.17 µM. actives 0.059% (n = 340,000); in the data active means inhibition above about 34%
# GRK2 aptamer HTS: human GRK2 inhibition via aptamer displacement; P25098; bead flow cytometry, FAM-aptamer displacement from GRK2; inhibition of aptamer binding, % at 10 µM; actives 0.59% (n = 330,000);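 active means inhibition of aptamer binding above 40%, roughly 3 SD of noise, on plates passing a quality check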;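 further: median bead fluorescence of bound FAM aptamer so fluorescent compounds give negative values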
# DNA FID counter: displaces DNA intercalator in HCV helicase counter-screen. inhibition, % at 7.9 µM. DNA fluorescent intercalator displacement, fluorescence. actives 0.17% (n = 290,000); in the data active means inhibition above about 37%;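 further: higher means more ethidium bromide displaced from hairpin DNA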
# HCV NS3 hel inh: inhibitors of Hepatitis C virus NS3 helicase. NS3 helicase DNA unwinding, Cy5 molecular beacon fluorescence. inhibition, % at 10.9 µM. actives 0.56% (n = 290,000). AID 1800;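 active means inhibition above the mean of all tested compounds plus 3 SD, set per campaign, cut at about 35% in these data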
#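 Assay system – hepatitis C virus NS3 helicase domain fragment enzyme · Buffer or medium – MOPS pH 6.5, MgCl2, DTT, Tween20, BSA · Reagent – Cy5/quencher beacon DNA duplex and ATP to start · Compound – single 10.9 µM dose · Timing – 1 h at 25 °C · Technique – Cy5 beacon fluorescence read at start and 1 h · Measure – % inhibition of unwinding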
# GPR7 antag: blocks human GPR7 receptor signaling. actives 1.1% (n = 290,000). inhibition, % at 4.4 µM. GPR7-expressing cells, fluorescence antagonist assay. AID 1861; in the data active means inhibition above about 16%, passing the limit was not always enough;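 further: cells stimulated with the agonist NPW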
# Target sequence (P48145 whole entry, looked up): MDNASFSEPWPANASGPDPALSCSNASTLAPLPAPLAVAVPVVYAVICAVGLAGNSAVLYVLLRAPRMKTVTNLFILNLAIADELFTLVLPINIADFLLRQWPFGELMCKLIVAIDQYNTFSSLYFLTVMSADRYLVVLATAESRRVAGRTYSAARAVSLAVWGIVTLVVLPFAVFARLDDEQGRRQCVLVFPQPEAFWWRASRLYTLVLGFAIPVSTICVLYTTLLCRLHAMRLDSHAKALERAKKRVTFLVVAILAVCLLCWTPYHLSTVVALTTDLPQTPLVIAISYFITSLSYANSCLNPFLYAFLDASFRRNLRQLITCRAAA
# core dimer inh: HCV core protein dimerization inhibition; TR-FRET GST/Flag-core106 dimerization, 1536-well; inhibition, % at 5 µM; actives 0.33% (n = 300,000);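 active means inhibition above the mean of all tested compounds plus 3 SD, set per screening campaign, cut at about 45% in these data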
#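 Assay system: Tagged HCV core106 pair (GST and Flag) | Buffer or medium: KF-containing HEPES buffer, pH 7.45, DTT, CHAPS, BSA | Also added: Eu donor and XL665 acceptor anti-tag antibodies | Dosing: One concentration, 5 µM, in 0.5% DMSO | Timing: 4 h at 22.5 °C | Technique: TR-FRET 671 and 617 nm emission | Repeats: Singlicate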
# GRK2 inh confirm: confirmation of human GRK2 inhibitors displacing RNA aptamer | shares compounds with GRK2 aptamer HTS | aptamer displacement, % at 10 µM | AID 504451 | actives 4% (n = 2,000) | bead-bound GRK2, FAM-aptamer displacement, flow cytometry;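 active means aptamer displacement above 40%, near three times the noise of non-fluorescent compounds, on plates passing quality checks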;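 further: negative values mostly reflect intrinsic compound fluorescence rather than true enhancement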
# FAM quench CP1: quenches fluorescent RNA aptamer, GRK2 hit artifact; shares compounds with GRK2 aptamer HTS; Carboxyfluorescein RNA aptamer on beads, flow cytometry quenching; active compounds read low; fluorescence response (% of DMSO), % at 10 µM; 2,000 tested, under 10 active; AID 504580;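 active means compounds that quench the bead-bound fluorescent RNA probe, cutting fluorescence to under half of the solvent control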;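 further: counterscreen run without GRK2 so only probe quenching by compound is measured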
# GRK2 confirm 2: human GRK2 inhibition confirmation, cherry pick 2; bead-bound GRK2, FAM-aptamer displacement, flow cytometry; AID 504782; 360 tested, under 10 active; shares compounds with GRK2 aptamer HTS; inhibition of aptamer binding, % at 10 µM;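 active means inhibition of aptamer binding above 40%, about triple the noise seen with nonglowing compounds, on plates passing quality control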;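 further: negative values mostly come from compounds that fluoresce themselves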
# FAM quench CP2: counter-screen for GRK2 binding hits: quenchers of fluorescent RNA aptamer. AID 588494. carboxyfluorescein RNA aptamer beads, flow cytometry quenching; active compounds read low. shares compounds with GRK2 aptamer HTS. 360 tested, under 10 active. fluorescence response vs DMSO, % at 10 µM;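 active means response vs DMSO under 50%, meaning signal dropped by over half, treated as fluorescence quencher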;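 further: labelled aptamer on streptavidin beads without GRK2 as a quench counter-screen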
# Numbers stand for hits; i = inactive; ? = inconclusive; nt = not tested or not shown.
SMILES,DAGLB inh,GRK2 aptamer HTS,DNA FID counter,HCV NS3 hel inh,GPR7 antag,core dimer inh,GRK2 inh confirm,FAM quench CP1,others
O=S(=O)(c1ccc(Br)cc1)N1CCN=C1SCc1cccc(F)c1,i,i,i,i,i,i,nt,nt,
COc1ccccc1NC(=O)NCCCl,i,60,i,i,i,i,nt,nt,GRK2 confirm 2=i;FAM quench CP2=i
O=C(Nc1cccnc1)C(Cc1ccccc1)n1cccc1 (centres undefined),i,i,i,i,i,i,nt,nt,
O=C(CS(=O)(=O)c1ccccc1)Nc1nnc(C(F)(F)F)s1,i,i,i,i,i,i,nt,nt,
CCN(CC)C(=O)C1=C(C)N(Cc2ccc(F)cc2)C(=O)C(CC(=O)NCCN2CCOCC2)C1 (centres undefined),i,nt,nt,nt,nt,nt,nt,nt,
COc1ccc(CN2C(=O)C(CC(=O)NCCN3CCOCC3)CC(C(=O)N3CCOCC3)=C2C)cc1 (centres undefined),i,nt,nt,nt,nt,nt,nt,nt,
COc1cc(C2OCC3C(c4ccc(OC5OC(CO)C(O)C(O)C5O)c(OC)c4)OCC23)ccc1O (centres undefined),i,i,i,i,i,i,i,i,
CC[C@@]1(C(=O)OC)N[C@H](CN(C)C(=O)COc2ccccc2)[C@@H]2C(=O)N(Cc3ccccc3)C(=O)[C@@H]21,i,i,nt,nt,nt,nt,nt,nt,
C=CCn1c(CNC(=O)c2ccco2)nnc1SCC(=O)c1ccccc1,i,80.0,i,i,i,i,i,i,
Cc1cc(SCc2ccc(Cl)cc2)nc(=O)[nH]1,i,i,i,i,i,i,nt,nt,
Cc1onc(-c2ccccc2)c1C(=O)N/N=C/c1cccc(O)c1,i,i,i,i,i,i,nt,nt,
CCOC(=O)c1cnc2c(cnn2C)c1NCCCn1ccnc1,i,i,i,i,i,i,nt,nt,
COc1ccc(OCCN2CCN(C(=O)c3ccc(OC(F)F)c(OC)c3)CC2)cc1,i,56,i,i,i,i,i,i,
O=C(C1CCCCC1)N1CCN=C1SCc1cccnc1,i,i,i,i,i,i,nt,nt,
C[n+]1c(/C=C/c2ccc(O)cc2)ccc2ccccc21,i,i,i,i,i,i,nt,nt,
Cc1cc(N)nc(SCC(=O)N2C(C)CCCC2C)n1 (centres undefined),i,50,i,i,i,i,i,i,
CC1(CCc2ccc3c(c2)OCO3)NC(=O)c2ccccc2N1 (centres undefined),i,i,i,i,i,i,nt,nt,
CC1CCCC(C)N1C(=O)c1cc(-c2ccc3c(c2)OCO3)on1 (centres undefined),i,i,i,i,i,i,nt,nt,
Cc1onc(-c2ccccc2)c1C(=O)NCC1CCCO1 (centres undefined),i,91.0,i,i,i,i,i,i,
Cc1ccc2cc(CCNC(=O)C(=O)c3c[nH]c4ccccc34)c(=O)[nH]c2c1,i,71.0,i,i,i,i,i,i,
CN(C)S(=O)(=O)c1ccc(Nc2nc(C3CC3)nc3c2nnn3Cc2ccccc2Cl)cc1,i,77.0,i,i,i,i,nt,nt,GRK2 confirm 2=i;FAM quench CP2=?
O=Cc1cccc(OC(=O)/C=C/c2ccco2)c1,i,62,i,i,i,i,i,i,
CC1CCN(c2ccc(NC(=O)Cn3c(=O)oc4ccccc43)cc2)CC1,i,i,i,i,i,i,nt,nt,
COc1cc(OC)cc(-c2cc3cc4c(cc3cn2)OCO4)c1,i,i,nt,nt,nt,nt,nt,nt,
O=C(C[n+]1cc(Br)cc2ccccc21)c1ccccc1,i,45.0,i,i,i,i,i,i,
Cc1ccc(O)c(C(=O)c2cnc3c(c2)CN(C)C(=O)N3)c1,i,i,i,i,i,i,nt,nt,
Cc1nnc(C)c2c(C)n(Cc3ccc4c(c3)OCO4)c(C)c12,i,64.0,i,i,i,i,i,i,
CS(=O)(=O)N(CC(=O)NCCc1ccccc1)c1cccc([N+](=O)[O-])c1,i,i,i,i,i,i,nt,nt,
CC(=O)N(c1ccc(N(C(C)=O)S(=O)(=O)c2cccs2)cc1)S(=O)(=O)c1cccs1,i,53,i,i,i,i,i,i,
CC(=O)Nc1sc(N/N=C\c2ccc(O)cc2)nc1-c1cccs1,i,81.0,i,i,i,i,i,i,

# Compound activity deposited in PubChem by several laboratories.
